Experimental data published in ChEMBL document CHEMBL5376013, “Design, synthesis and biological evaluation of novel morpholinopyrimidine-5-carbonitrile derivatives as dual PI3K/mTOR inhibitors” (RSC Med Chem, 2024).

Key:
Assay type in all cases: functional
Details in all cases: read-out: GI
SF-268 = experiment: Antitumor activity against human SF-268 cells assessed as growth inhibition at 10 uM relative to control
Procedure, shortened: (§1)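 After drug addition, plates were incubated 48 h at 37 °C under 5% CO2. Adherent cells were fixed with cold TCA (10% final, 60 min, 4 °C) and suspension cells with 16% final TCA. Staining used 0.4% SRB in 1% acetic acid, solubilized in 10 mM trizma, read at A515. Percent growth was calculated from time-zero, control and treated absorbances.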

SK-MEL-28 = experiment: Antitumor activity against human SK-MEL-28 cells assessed as growth inhibition at 10 uM relative to control
Procedure, shortened: (§2)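 Drug exposure 48 h at 37 °C, 5% CO2. Adherent cells fixed with cold TCA (10% final), suspension cells with TCA (16% final). Stained with 0.4% SRB in 1% acetic acid, dissolved in 10 mM Tris, A515. Growth relative to time-zero and untreated control.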

HCT-15 = experiment: Antitumor activity against human HCT-15 cells assessed as growth inhibition at 10 uM relative to control; procedure, shortened: as §1
NCI-H522 = experiment: Antitumor activity against human NCI-H522 cells assessed as growth inhibition at 10 uM relative to control; procedure, shortened: as §1
U-251 = experiment: Antitumor activity against human U-251 cells assessed as growth inhibition at 10 uM relative to control; procedure, shortened: as §2
HOP-62 = experiment: Antitumor activity against human HOP-62 cells assessed as growth inhibition at 10 uM relative to control; procedure, shortened: as §1
UO-31 = experiment: Antitumor activity against human UO-31 cells assessed as growth inhibition at 10 uM relative to control; procedure, shortened: as §2
SNB-19 = experiment: Antitumor activity against human SNB-19 cells assessed as growth inhibition at 10 uM relative to control; procedure, shortened: as §2
OVCAR-4 = experiment: Antitumor activity against human OVCAR-4 cells assessed as growth inhibition at 10 uM relative to control; procedure, shortened: as §1
SNB-75 = experiment: Antitumor activity against human SNB-75 cells assessed as growth inhibition at 10 uM relative to control; procedure, shortened: as §2
BT-549 = experiment: Antitumor activity against human BT-549 cells assessed as growth inhibition at 10 uM relative to control; procedure, shortened: as §1
LOX IMVI = experiment: Antitumor activity against human LOX IMVI cells assessed as growth inhibition at 10 uM relative to control; procedure, shortened: as §1
MDA-MB-468 = experiment: Antitumor activity against human MDA-MB-468 cells assessed as growth inhibition at 10 uM relative to control; procedure, shortened: as §1
RPMI-8226 = experiment: Antitumor activity against human RPMI-8226 cells assessed as growth inhibition at 10 uM relative to control; procedure, shortened: as §1
Malme-3M = experiment: Antitumor activity against human Malme-3M cells assessed as growth inhibition at 10 uM relative to control; procedure, shortened: as §1
T47D = experiment: Antitumor activity against human T47D cells assessed as growth inhibition at 10 uM relative to control; procedure, shortened: as §2
HOP-92 = experiment: Antitumor activity against human HOP-92 cells assessed as growth inhibition at 10 uM relative to control; procedure, shortened: as §1
SK-MEL-5 = experiment: Antitumor activity against human SK-MEL-5 cells assessed as growth inhibition at 10 uM relative to control; procedure, shortened: as §2
SN12C = experiment: Antitumor activity against human SN12C cells assessed as growth inhibition at 10 uM relative to control; procedure, shortened: as §2
MOLT-4 = experiment: Antitumor activity against human MOLT-4 cells assessed as growth inhibition at 10 uM relative to control; procedure, shortened: as §1
SR = experiment: Antitumor activity against human SR cells assessed as growth inhibition at 10 uM relative to control; procedure, shortened: as §2
OVCAR-3 = experiment: Antitumor activity against human OVCAR-3 cells assessed as growth inhibition at 10 uM relative to control; procedure, shortened: as §1
HCT-116 = experiment: Antitumor activity against human HCT-116 cells assessed as growth inhibition at 10 uM relative to control; procedure, shortened: as §1
MDA-MB-231 = experiment: Antitumor activity against human MDA-MB-231 cells assessed as growth inhibition at 10 uM relative to control; procedure, shortened: as §1
KM12 = experiment: Antitumor activity against human KM12 cells assessed as growth inhibition at 10 uM relative to control; procedure, shortened: as §1
PC-3 = experiment: Antitumor activity against human PC-3 cells assessed as growth inhibition at 10 uM relative to control; procedure, shortened: as §1
HT-29 = experiment: Antitumor activity against human HT-29 cells assessed as growth inhibition at 10 uM relative to control; procedure, shortened: as §1
NCI-H23 = experiment: Antitumor activity against human NCI-H23 cells assessed as growth inhibition at 10 uM relative to control; procedure, shortened: as §1
RXF 393 = experiment: Antitumor activity against human RXF 393 cells assessed as growth inhibition at 10 uM relative to control; procedure, shortened: as §1
MCF7 = experiment: Antitumor activity against human MCF7 cells assessed as growth inhibition at 10 uM relative to control; procedure, shortened: as §1
UACC-257 = experiment: Antitumor activity against human UACC-257 cells assessed as growth inhibition at 10 uM relative to control; procedure, shortened: as §2
SK-MEL-2 = experiment: Antitumor activity against human SK-MEL-2 cells assessed as growth inhibition at 10 uM relative to control; procedure, shortened: as §1
DU-145 = experiment: Antitumor activity against human DU-145 cells assessed as growth inhibition at 10 uM relative to control; procedure, shortened: as §1
K562 = experiment: Antitumor activity against human K562 cells assessed as growth inhibition at 10 uM relative to control; procedure, shortened: as §1
SF-539 = experiment: Antitumor activity against human SF-539 cells assessed as growth inhibition at 10 uM relative to control; procedure, shortened: as §1
CAKI-1 = experiment: Antitumor activity against human CAKI-1 cells assessed as growth inhibition at 10 uM relative to control; procedure, shortened: as §1
COLO 205 = experiment: Antitumor activity against human COLO 205 cells assessed as growth inhibition at 10 uM relative to control; procedure, shortened: as §1
786-0 = experiment: Antitumor activity against human 786-0 cells assessed as growth inhibition at 10 uM relative to control; procedure, shortened: as §1
CCRF-CEM = experiment: Antitumor activity against human CCRF-CEM cells assessed as growth inhibition at 10 uM relative to control; procedure, shortened: as §1
SW-620 = experiment: Antitumor activity against human SW-620 cells assessed as growth inhibition at 10 uM relative to control; procedure, shortened: as §2
SK-OV-3 = experiment: Antitumor activity against human SK-OV-3 cells assessed as growth inhibition at 10 uM relative to control; procedure, shortened: as §2
NCI/ADR-RES = experiment: Antitumor activity against human NCI-ADR-RES cells assessed as growth inhibition at 10 uM relative to control; procedure, shortened: as §1
UACC-62 = experiment: Antitumor activity against human UACC-62 cells assessed as growth inhibition at 10 uM relative to control; procedure, shortened: as §2
ACHN = experiment: Antitumor activity against human ACHN cells assessed as growth inhibition at 10 uM relative to control; procedure, shortened: as §1
NCI-H226 = experiment: Antitumor activity against human NCI-H226 cells assessed as growth inhibition at 10 uM relative to control; procedure, shortened: as §1
A549 = experiment: Antitumor activity against human A549 cells assessed as growth inhibition at 10 uM relative to control; procedure, shortened: as §1

SMILES: N#Cc1c(-c2ccc(Cl)cc2)nc(N/N=C/c2cccc(F)c2)nc1N1CCOCC1
- inhibition of growth at 10 µM (SF-268): < 1%
- inhibition of growth at 10 µM (SK-MEL-28): < 1%
- inhibition of growth at 10 µM (HCT-15): 21.3%
- inhibition of growth at 10 µM (NCI-H522): 11.6%
- inhibition of growth at 10 µM (U-251): 21.1%
- inhibition of growth at 10 µM (HOP-62): 10.3%
- inhibition of growth at 10 µM (UO-31): 37.5%
- inhibition of growth at 10 µM (SNB-19): < 1%
- inhibition of growth at 10 µM (OVCAR-4): < 1%
- inhibition of growth at 10 µM (SNB-75): 35.8%
- inhibition of growth at 10 µM (BT-549): < 1%
- inhibition of growth at 10 µM (LOX IMVI): 11.8%
- inhibition of growth at 10 µM (MDA-MB-468): < 1%
- inhibition of growth at 10 µM (RPMI-8226): 22.3%
- inhibition of growth at 10 µM (Malme-3M): < 1%
- inhibition of growth at 10 µM (T47D): 11.2%
- inhibition of growth at 10 µM (HOP-92): < 1%
- inhibition of growth at 10 µM (SK-MEL-5): < 1%
- inhibition of growth at 10 µM (SN12C): < 1%
- inhibition of growth at 10 µM (MOLT-4): 25.9%
- inhibition of growth at 10 µM (SR): < 1%
- inhibition of growth at 10 µM (OVCAR-3): < 1%
- inhibition of growth at 10 µM (HCT-116): < 1%
- inhibition of growth at 10 µM (MDA-MB-231): < 1%
- inhibition of growth at 10 µM (KM12): 16%
- inhibition of growth at 10 µM (PC-3): 14.9%
- inhibition of growth at 10 µM (HT-29): 30%
- inhibition of growth at 10 µM (NCI-H23): < 1%
- inhibition of growth at 10 µM (RXF 393): < 1%
- inhibition of growth at 10 µM (MCF7): < 12.4%
- inhibition of growth at 10 µM (UACC-257): < 1%
- inhibition of growth at 10 µM (SK-MEL-2): < 1%
- inhibition of growth at 10 µM (DU-145): < 1%
- inhibition of growth at 10 µM (K562): 15%
- inhibition of growth at 10 µM (SF-539): < 1%
- inhibition of growth at 10 µM (CAKI-1): 13.7%
- inhibition of growth at 10 µM (COLO 205): 27.2%
- inhibition of growth at 10 µM (786-0): < 1%
- inhibition of growth at 10 µM (CCRF-CEM): 19.6%
- inhibition of growth at 10 µM (SW-620): < 1%
- inhibition of growth at 10 µM (SK-OV-3): < 1%
- inhibition of growth at 10 µM (NCI/ADR-RES): < 1%
- inhibition of growth at 10 µM (UACC-62): < 1%
- inhibition of growth at 10 µM (ACHN): 10.2%
- inhibition of growth at 10 µM (NCI-H226): < 1%
- inhibition of growth at 10 µM (A549): < 1%
